The source made the active and inactive calls. The rule behind the calls is not given here.
Columns and labels:
[1] = system: ZR-75-1; assay: Growth inhibition of human ZR-75-1 cells after 48 hrs by sulforhodamine B assay; format: functional; conditions: ZR-75-1, 48 h
Procedure, shortened: (§1)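 Cells grown in DMEM with 10% FBS and 2 mM L-glutamine, plated at densities set by doubling time, and held 24 h before dosing. Exposure was 48 h to 0.1, 1, 10 and 100 µM in triplicate wells. Cells fixed with cold TCA (final 10%) 60 min at 4 °C and stained with 0.4% SRB 20 min. Bound dye eluted in 10 mM Tris base and read at 540 nm (690 nm reference). GI50 is the concentration giving 50% reduction in net protein gain versus control; values are the mean of three determinations.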

[2] = system: MCF7; assay: Growth inhibition of human MCF7 cells after 48 hrs by sulforhodamine B assay; format: functional; conditions: MCF7, 48 h; procedure, shortened: as §1
[3] = system: KB; assay: Growth inhibition of human KB cells after 48 hrs by sulforhodamine B assay; format: functional; procedure, shortened: as §1
[4] = Growth inhibition of human DWD cells after 48 hrs by sulforhodamine B assay; format: functional; procedure, shortened: as §1
[5] = system: COLO 205; assay: Growth inhibition of human COLO205 cells after 48 hrs by sulforhodamine B assay; format: functional; conditions: COLO 205, 48 h; procedure, shortened: as §1
[6] = system: A549; assay: Growth inhibition of human A549 cells after 48 hrs by sulforhodamine B assay; format: functional; conditions: A549, 48 h; procedure, shortened: as §1
[7] = system: HOP-62; assay: Growth inhibition of human HOP62 cells after 48 hrs by sulforhodamine B assay; format: functional; conditions: HOP-62, 48 h; procedure, shortened: as §1
[8] = system: A2780; assay: Growth inhibition of human A2780 cells after 48 hrs by sulforhodamine B assay; format: functional; conditions: A2780, 48 h; procedure, shortened: as §1
[9] = system: COLO 205; assay: Cytotoxicity against human COLO205 cells at 2 uM after 24 hrs by MTT assay; format: functional, cell-based
Procedure, shortened: (§2)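 Colo-205 cells plated at 10,000 per well, left overnight, then exposed 24 h at 2, 4 or 8 µM. MTT added for 2 h at 37 °C, formazan dissolved in extraction buffer, and optical density read at 570 nm against untreated cells.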

[10] = system: COLO 205; assay: Cytotoxicity against human COLO205 cells at 4 uM after 24 hrs by MTT assay; format: functional, cell-based; procedure, shortened: as §2
[11] = system: COLO 205; assay: Cell cycle arrest in human COLO205 cells assessed as accumulation at G0 phase at 4 uM after 24 hrs by FACS analysis (reference value: 4.29%); format: functional
Procedure, shortened: (§3)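 Colo-205 cells seeded at […] per 60 mm dish and treated 24 h at 4 µM; TSA arm used TSA at 4 µM for 12 h. Cells trypsinised, fixed in ice-cold 70% ethanol 30 min at 4 °C, RNase 1 mg/mL 30 min at 37 °C, then propidium iodide/citrate/Triton stain. DNA content of 20,000 events read by flow cytometry; phase percentages from histograms.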

[12] = system: COLO 205; assay: Cell cycle arrest in human COLO205 cells assessed as accumulation at S phase at 4 uM after 24 hrs by FACS analysis (reference value: 8.91%); format: functional; procedure, shortened: as §3
[13] = system: COLO 205; assay: Cell cycle arrest in human COLO205 cells assessed as accumulation at G2/M phase at 4 uM after 24 hrs by FACS analysis (reference value: 25.92%); format: functional; procedure, shortened: as §3
[14] = system: COLO 205; assay: Cell cycle arrest in human COLO205 cells assessed as accumulation at G0 phase at 4 uM after 24 hrs by FACS analysis in presence of HDAC inhibitor, trichostatin A (reference value: 4.06%); format: functional; procedure, shortened: as §3
[15] = system: COLO 205; assay: Cell cycle arrest in human COLO205 cells assessed as accumulation at G2/M phase at 4 uM after 24 hrs by FACS analysis in presence of HDAC inhibitor, trichostatin A (reference value: 17.41%); format: functional; procedure, shortened: as §3
[16] = molecular target: DNA topoisomerase 2-beta (Homo sapiens) (UniProt Q02880); assay: Inhibition of topoisomerase 2beta in human in COLO205 cells assessed as induction of double-strand DNA breaks at 4 uM after 24 hrs by gamma-H2AX staining-based Western blotting analysis; format: cell-based; conditions: COLO 205
Procedure, shortened: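 Colo-205 cells treated 24 h at 4 µM. Double-strand breaks detected with anti-phospho-Ser139 H2AX antibody, both by immunofluorescence staining and by Western blot, with β-actin as loading control.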

[17] = system: COLO 205; assay: Up-regulation of topoisomerase 2alpha in human COLO205 cells at 4 uM after 24 hrs by Western blotting analysis in presence of HDAC inhibitor, trichostatin A; format: functional, cell-based
Procedure, shortened: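 Colo-205 cells exposed 24 h to test agent plus TSA, each at 4 µM. Western blot of lysates probed for topo-IIα, with β-actin as loading control.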

[18] = molecular target: DNA topoisomerase 2-alpha (Homo sapiens) (UniProt P11388); assay: Inhibition of topoisomerase 2alpha using pBR322 DNA as substrate at 50 uM after 30 mins by gel electrophoresis
Procedure, shortened: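 Purified topo-IIα enzyme (4 U/µL) incubated with pBR322 plasmid DNA and compound at 50, 25 or 10 µM final, in fresh buffer containing ATP, KCl, MgCl2, DTT and Tris pH 8.0. Inhibition of DNA processing assessed on the resulting gel.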

[19] = molecular target: Serine-protein kinase ATM (Homo sapiens) (UniProt Q13315); assay: Induction of ATM activation in human COLO205 cells at 4 uM after 24 hrs by ATM S1981 staining; format: cell-based; conditions: COLO 205
Procedure, shortened: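 Colo-205 cells on coverslips treated 24 h at 4 µM. Fixed in 4% paraformaldehyde, permeabilised with 0.2% Triton X-100, held in methanol overnight at 4 °C, and blocked with 1% BSA. Stained with anti-phospho-ATM (S1981) or anti-phospho-Chk1 (1:100) for 2 h at room temperature, then FITC anti-rabbit secondary for 1 h; DAPI/PI counterstain and confocal imaging.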

[20] = system: COLO 205; assay: Induction of apoptosis in human COLO205 cells assessed as increase in caspase 3 activation at 4 uM after 24 hrs by ELISA; format: functional, cell-based
[21] = system: COLO 205; assay: Induction of apoptosis in human COLO205 cells assessed as increase in caspase 3 activation at 4 uM after 24 hrs by Western blotting analysis; format: functional, cell-based
Procedure, shortened: (§4)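 Colo-205 cells treated 24 h at 4 µM and lysed in ice-cold RIPA with protease inhibitors and NaF. Protein measured by Bradford; 50 µg per lane run on 12% SDS-PAGE and transferred to PVDF. Membrane blocked 2 h, primary antibody (topo-IIα/β, p21, p16, pro-caspase-3, NF-kB p65) overnight at 4 °C, HRP secondary 1:2000 for 1 h, chemiluminescence detection; β-actin as loading control. Reduced procaspase-3 taken as caspase-3 activation.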

[22] = system: COLO 205; assay: Induction of apoptosis in human COLO205 cells assessed as down regulation of Bcl-2 at 4 uM after 24 hrs by ELISA; format: functional, cell-based
Procedure, shortened: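 Colo-205 cells treated 24 h at 4 µM, with etoposide and camptothecin as controls. Lysates added to Bcl2-antibody-coated wells, followed by a biotin-conjugated anti-human Bcl2 monoclonal antibody, in a Bcl2 ELISA.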

[23] = system: COLO 205; assay: Induction of apoptosis in human COLO205 cells assessed as up-regulation of p21 at 4 uM after 24 hrs by Western blotting analysis; format: functional, cell-based; procedure, shortened: as §4
[24] = system: COLO 205; assay: Induction of apoptosis in human COLO205 cells assessed as up-regulation of p16 at 4 uM after 24 hrs by Western blotting analysis; format: functional, cell-based; procedure, shortened: as §4
[25] = system: COLO 205; assay: Induction of apoptosis in human COLO205 cells assessed as up-regulation of NF-kappaB at 4 uM after 24 hrs by Western blotting analysis; format: functional, cell-based; procedure, shortened: as §4

Serine-protein kinase ATM (Homo sapiens), sequence (Q13315 whole entry): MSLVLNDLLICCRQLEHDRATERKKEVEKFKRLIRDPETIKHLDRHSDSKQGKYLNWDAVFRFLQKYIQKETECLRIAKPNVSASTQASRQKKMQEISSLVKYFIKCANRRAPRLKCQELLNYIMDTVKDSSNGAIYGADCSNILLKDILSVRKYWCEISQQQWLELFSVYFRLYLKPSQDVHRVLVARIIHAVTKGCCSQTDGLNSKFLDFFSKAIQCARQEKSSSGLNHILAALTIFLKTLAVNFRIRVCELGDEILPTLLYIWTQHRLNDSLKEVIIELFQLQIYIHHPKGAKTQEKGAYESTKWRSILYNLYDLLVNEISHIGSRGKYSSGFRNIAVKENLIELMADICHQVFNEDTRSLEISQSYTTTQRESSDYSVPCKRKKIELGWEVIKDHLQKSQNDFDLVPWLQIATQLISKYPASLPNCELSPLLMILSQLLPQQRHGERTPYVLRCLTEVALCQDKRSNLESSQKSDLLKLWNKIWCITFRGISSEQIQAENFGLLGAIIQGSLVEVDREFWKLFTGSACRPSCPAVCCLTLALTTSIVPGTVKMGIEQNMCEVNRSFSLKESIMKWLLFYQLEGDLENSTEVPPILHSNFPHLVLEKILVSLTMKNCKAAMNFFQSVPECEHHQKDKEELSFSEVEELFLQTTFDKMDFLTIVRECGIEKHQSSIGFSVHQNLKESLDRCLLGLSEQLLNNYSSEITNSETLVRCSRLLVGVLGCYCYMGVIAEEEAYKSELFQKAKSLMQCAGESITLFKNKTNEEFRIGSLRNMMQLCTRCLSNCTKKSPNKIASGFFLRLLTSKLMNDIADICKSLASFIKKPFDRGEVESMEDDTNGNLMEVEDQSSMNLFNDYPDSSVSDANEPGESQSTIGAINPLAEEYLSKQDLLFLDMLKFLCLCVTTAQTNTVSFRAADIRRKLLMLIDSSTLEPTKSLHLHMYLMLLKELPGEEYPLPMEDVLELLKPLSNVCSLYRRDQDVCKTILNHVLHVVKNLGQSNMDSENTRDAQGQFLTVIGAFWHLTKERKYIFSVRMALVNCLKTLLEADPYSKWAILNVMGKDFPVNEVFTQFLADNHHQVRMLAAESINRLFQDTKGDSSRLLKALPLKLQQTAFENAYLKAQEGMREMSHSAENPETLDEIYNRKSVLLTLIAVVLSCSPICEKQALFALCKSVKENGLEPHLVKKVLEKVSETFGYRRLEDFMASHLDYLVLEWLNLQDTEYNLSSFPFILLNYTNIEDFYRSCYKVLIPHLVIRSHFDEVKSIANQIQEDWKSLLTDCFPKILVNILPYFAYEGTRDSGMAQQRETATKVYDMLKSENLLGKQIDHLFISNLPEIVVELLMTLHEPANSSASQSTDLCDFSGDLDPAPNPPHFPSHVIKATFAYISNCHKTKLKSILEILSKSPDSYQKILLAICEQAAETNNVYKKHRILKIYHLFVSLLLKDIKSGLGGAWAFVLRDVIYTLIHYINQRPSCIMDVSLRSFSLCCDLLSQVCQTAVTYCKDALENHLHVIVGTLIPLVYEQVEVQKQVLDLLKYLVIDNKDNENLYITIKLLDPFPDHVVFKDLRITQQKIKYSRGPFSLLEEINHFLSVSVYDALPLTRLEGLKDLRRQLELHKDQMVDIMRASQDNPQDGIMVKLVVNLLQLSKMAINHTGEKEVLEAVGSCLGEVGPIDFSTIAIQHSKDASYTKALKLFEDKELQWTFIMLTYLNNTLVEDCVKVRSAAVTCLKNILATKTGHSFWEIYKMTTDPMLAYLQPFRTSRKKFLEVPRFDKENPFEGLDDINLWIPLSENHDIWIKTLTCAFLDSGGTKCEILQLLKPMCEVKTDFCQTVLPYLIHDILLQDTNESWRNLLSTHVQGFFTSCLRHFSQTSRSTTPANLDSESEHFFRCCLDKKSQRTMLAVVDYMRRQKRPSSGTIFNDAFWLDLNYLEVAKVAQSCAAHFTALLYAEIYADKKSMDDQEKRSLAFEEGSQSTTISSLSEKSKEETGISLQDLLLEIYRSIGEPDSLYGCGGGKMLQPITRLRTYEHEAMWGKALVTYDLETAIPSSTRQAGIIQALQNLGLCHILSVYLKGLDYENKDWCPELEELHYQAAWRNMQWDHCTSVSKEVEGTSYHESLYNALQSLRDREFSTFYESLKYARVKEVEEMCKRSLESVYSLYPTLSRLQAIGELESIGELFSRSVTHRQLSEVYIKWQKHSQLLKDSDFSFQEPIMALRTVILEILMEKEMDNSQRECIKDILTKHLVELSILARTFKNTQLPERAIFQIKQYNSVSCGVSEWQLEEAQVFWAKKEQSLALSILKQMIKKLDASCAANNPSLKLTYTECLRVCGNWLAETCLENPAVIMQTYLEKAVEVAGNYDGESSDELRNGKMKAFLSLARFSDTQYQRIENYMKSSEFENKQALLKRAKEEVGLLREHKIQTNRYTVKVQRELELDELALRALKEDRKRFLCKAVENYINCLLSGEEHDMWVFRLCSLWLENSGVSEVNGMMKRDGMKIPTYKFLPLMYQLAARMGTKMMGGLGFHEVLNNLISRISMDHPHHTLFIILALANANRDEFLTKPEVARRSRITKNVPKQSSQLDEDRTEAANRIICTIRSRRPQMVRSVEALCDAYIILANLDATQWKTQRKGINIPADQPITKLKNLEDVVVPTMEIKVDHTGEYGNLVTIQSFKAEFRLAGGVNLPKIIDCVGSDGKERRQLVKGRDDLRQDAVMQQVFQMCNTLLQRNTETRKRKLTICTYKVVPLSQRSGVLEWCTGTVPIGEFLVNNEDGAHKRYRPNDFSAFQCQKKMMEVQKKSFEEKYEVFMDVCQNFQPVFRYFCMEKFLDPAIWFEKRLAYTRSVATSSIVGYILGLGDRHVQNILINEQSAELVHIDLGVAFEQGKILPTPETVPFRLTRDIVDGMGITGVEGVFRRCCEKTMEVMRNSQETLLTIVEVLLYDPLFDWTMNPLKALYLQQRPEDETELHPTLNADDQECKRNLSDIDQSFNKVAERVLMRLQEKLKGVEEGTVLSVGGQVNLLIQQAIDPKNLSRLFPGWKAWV
DNA topoisomerase 2-beta (Homo sapiens), sequence (Q02880 whole entry): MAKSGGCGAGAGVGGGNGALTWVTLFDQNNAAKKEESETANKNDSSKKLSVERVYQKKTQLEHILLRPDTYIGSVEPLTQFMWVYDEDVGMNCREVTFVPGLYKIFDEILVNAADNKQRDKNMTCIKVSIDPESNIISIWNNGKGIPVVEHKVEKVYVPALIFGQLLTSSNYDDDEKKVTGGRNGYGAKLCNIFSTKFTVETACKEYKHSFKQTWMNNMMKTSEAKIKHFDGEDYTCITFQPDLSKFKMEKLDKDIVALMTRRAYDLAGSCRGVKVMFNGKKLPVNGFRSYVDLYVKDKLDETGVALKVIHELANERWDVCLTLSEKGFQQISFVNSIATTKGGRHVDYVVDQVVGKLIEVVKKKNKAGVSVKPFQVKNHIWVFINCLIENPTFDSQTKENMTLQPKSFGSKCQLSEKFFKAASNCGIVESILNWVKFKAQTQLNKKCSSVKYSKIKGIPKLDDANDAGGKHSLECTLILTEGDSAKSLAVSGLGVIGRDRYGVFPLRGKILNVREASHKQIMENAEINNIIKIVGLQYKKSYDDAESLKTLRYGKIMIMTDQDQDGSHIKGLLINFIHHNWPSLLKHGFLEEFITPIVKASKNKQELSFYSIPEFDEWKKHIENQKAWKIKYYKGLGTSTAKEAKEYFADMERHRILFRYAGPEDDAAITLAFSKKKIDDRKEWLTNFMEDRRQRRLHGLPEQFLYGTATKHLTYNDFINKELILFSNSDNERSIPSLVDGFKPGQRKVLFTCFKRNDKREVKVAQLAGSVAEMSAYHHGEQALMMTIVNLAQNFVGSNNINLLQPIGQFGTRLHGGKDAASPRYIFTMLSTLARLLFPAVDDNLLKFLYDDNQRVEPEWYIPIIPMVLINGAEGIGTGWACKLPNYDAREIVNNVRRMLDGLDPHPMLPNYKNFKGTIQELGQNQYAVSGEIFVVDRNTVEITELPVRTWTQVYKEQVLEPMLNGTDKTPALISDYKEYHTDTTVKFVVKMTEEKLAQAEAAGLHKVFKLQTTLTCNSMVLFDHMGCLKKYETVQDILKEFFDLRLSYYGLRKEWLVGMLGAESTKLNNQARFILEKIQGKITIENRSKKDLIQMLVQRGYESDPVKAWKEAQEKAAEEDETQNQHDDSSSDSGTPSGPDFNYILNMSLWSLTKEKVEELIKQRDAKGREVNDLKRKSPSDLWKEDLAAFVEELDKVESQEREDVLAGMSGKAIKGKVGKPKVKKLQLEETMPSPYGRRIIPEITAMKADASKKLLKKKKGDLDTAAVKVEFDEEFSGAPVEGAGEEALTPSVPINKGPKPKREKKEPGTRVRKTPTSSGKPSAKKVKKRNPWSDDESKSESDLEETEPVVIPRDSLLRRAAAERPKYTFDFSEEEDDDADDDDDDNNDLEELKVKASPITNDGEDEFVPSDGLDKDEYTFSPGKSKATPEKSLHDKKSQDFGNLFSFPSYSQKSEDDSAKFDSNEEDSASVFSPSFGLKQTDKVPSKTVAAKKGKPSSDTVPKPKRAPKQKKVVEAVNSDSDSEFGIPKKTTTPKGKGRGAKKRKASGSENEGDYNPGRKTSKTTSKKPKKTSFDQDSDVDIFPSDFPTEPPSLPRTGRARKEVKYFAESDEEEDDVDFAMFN

SMILES | GI50 [1] | GI50 [2] | GI50 [3] | GI50 [4] | GI50 [5] | GI50 [6] | GI50 [7] | GI50 [8] | Activity [9] | Activity [10] | Activity [11] | Percentage of cells in S phase [12] | Percentage of cells in G2/M phase [13] | Activity [14] | Activity [15] | inhibition [16] | Activity [17] | inhibition [18] | Activity [19] | Activity [20] | further results
COc1cc([C@@H]2c3cc4c(cc3[C@@H](O[C@@H]3O[C@@H]5CO[C@@H](C)O[C@H]5[C@H](O)[C@H]3O)[C@H]3COC(=O)[C@H]23)OCO4)cc(OC)c1O [ETOPOSIDE] | 200 nM | 2110 nM | 310 nM | 620 nM | 130 nM | 3080 nM | 800 nM | 1310 nM | Active | Active | 5.95% | 6.97% | 74.27% | 56.29% | 13.28% | Active | Active | Active | Active | Active | Activity [21]: Active; Activity [22]: Active; Activity [23]: Active; Activity [24]: Active; Activity [25]: Active
COC(=O)c1sccc1S(=O)(=O)N[C@@H]1c2cc3c(cc2[C@@H](c2cc(OC)c(OC)c(OC)c2)[C@H]2C(=O)OC[C@@H]21)OCO3 | 60 nM | 180 nM | 40 nM | 40 nM | 40 nM | 150 nM | 40 nM | 50 nM | Active | Active | 23.94% | 8.16% | 40.57% | 57.43% | 15.7% | 50% | Active | Active | Active | Active | Activity [21]: Active; Activity [22]: Active; Activity [23]: Active; Activity [24]: Active; Activity [25]: Active
